# G6PDH CS = L. mesenteroides G6PDH inhibitors, counter-screen for G6PDH-coupled screening assays, biochemical, Leuconostoc mesenteroides enzyme. glucose-6-phosphate dehydrogenase [Leuconostoc mesenteroides]. Purified L. mesenteroides G6PDH, diaphorase/resazurin coupled fluorescence, 45 min. inhibition, % at 5 µM. hit rate 0.12% among 200,000. AID 1020, 2008; in the data active = inhibition above about 50%
# HKDC1 inhibitor = HKDC1 hexokinase inhibitors, primary screen, biochemical, fluorescence, uHTS | Q2TB90 | recombinant HKDC1, G6PDH/diaphorase resazurin coupled fluorescence | inhibition, % at 20 µM | hit rate 0.16% among 340,000 | AID 493160, 2011;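 active = inhibition above about 35% when tested at 20 µM, limit read from the data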;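 also: plate controls were DMSO wells with enzyme for no effect and DMSO wells lacking enzyme for full effect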
# Target sequence (Q2TB90 whole entry, looked up): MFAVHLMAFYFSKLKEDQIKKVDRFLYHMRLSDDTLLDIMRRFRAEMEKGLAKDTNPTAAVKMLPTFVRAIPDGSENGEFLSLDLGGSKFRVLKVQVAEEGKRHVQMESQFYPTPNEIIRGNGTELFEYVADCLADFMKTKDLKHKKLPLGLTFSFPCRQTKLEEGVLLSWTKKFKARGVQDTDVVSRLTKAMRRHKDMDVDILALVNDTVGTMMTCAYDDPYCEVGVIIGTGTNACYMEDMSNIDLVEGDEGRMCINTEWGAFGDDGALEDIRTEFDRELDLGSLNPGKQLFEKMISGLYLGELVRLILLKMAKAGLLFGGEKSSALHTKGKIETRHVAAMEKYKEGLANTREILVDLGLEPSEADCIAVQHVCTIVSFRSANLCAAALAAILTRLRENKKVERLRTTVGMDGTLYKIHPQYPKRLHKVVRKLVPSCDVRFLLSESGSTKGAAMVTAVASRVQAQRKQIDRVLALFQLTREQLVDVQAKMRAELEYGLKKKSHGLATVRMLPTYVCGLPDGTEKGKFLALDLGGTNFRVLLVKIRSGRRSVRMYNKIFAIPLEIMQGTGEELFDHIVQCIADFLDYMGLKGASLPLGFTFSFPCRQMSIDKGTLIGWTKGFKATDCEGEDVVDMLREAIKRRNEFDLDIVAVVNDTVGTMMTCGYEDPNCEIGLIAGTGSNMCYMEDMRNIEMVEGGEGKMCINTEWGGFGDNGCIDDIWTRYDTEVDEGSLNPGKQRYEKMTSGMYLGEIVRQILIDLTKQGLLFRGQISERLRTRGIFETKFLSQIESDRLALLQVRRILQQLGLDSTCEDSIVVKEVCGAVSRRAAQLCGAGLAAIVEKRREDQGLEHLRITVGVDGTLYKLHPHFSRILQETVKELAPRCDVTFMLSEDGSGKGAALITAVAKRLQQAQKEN
#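 Test system: HK5 enzyme. Quantity: 5 µg/mL HK5 final. Reagent: glucose and ATP substrates. Schedule: 90 min reaction incubation at room temperature, dark. Technique: resazurin-to-resorufin fluorescence via G6PDH and diaphorase coupling, 525/613 nm. Control set: DMSO wells with and without enzyme mix.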
# PfG6PD inh = PfG6PD enzyme inhibitors, primary screen, biochemical, fluorescence intensity, uHTS | PfGluPho enzyme, NADPH resazurin-diaphorase fluorescence | AID 504690, 2011 | glucose-6-phosphate dehydrogenase-6-phosphogluconolactonase (Plasmodium falciparum 3D7) | hit rate 0.78% among 350,000 | inhibition, % at 20 µM;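 active = inhibition reaching at least a set limit at 20 µM in the primary screen, cut at about 59% in these data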;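 also: 0% = DMSO wells with substrate and 100% = DMSO wells lacking glucose-6-phosphate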
# Diaph inh CS = diaphorase inhibitors and chemical oxidizers, primary screen, counter-screen for diaphorase-coupled primary assays, biochemical, uHTS, resorufin fluorescence. diaphorase resazurin-to-resorufin fluorescence, NADH, 16 min; bacterial (C. kluyveri) enzyme, not human. inhibition, % at 20 µM. hit rate 0.69% among 190,000. AID 1217, 2008;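 active = primary screen inhibition at 20 µM above a set limit, cut at about 50% in these data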;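 also: plate controls were DMSO with full reaction for no effect and wells lacking NADH for full effect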
#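 Test system: diaphorase enzyme from Clostridium kluyveri; amount: diaphorase at 0.14 U/mL in enzyme working solution; detection: fluorescence of resorufin formed from resazurin, Ex 544/Em 590 nm; times: reaction incubation of 16 min at room temperature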
# TbHK1 inh = Trypanosoma brucei hexokinase 1 inhibitors, primary screen, biochemical, G6PDH-coupled NADH absorbance, MLSCN library; hexokinase 1 [Trypanosoma brucei]; recombinant TbHK1, G6PDH-coupled NADH A340; inhibition, % at 10 µM; hit rate 0.11% among 220,000; AID 1430, 2008;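 active = inhibition of 50% or more in the single-dose primary screen; inactive = inhibition below 50%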
# PfG6PD confirm = PfG6PD inhibitors, hit retest, confirmation, biochemical, fluorescence intensity, single concentration | inhibition, % at 20 µM | hit rate 34% among 2,400 | shares compounds with PfG6PD inh | recombinant PfGluPho, NADPH-diaphorase-resazurin fluorescence;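 active = inhibition of at least 50% at 20 µM in any single replicate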;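 also: 0% = DMSO with substrate and 100% = DMSO lacking glucose-6-phosphate substrate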
# Diaphorase 10uM = diaphorase inhibitors and chemical oxidizers, confirmation, counter-screen for P. falciparum G6PD inhibitor project, biochemical, fluorescence intensity, 10 µM NADPH | shares compounds with PfG6PD inh | AID 504862, 2011 | diaphorase-coupled resazurin reduction, NADPH 10 uM | inhibition, % at 20 µM | hit rate 39% among 820;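 active = average inhibition reaching 50% or more with the compound at 20 µM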;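 also: resorufin red fluorescence formed as diaphorase reduces resazurin using NADPH; 0% = DMSO with enzyme and 100% = DMSO without enzyme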
# Diaph ctr 30uM = diaphorase inhibitors and chemical oxidizers, confirmation, counter-screen for P. falciparum G6PD inhibitor project, biochemical, fluorescence intensity, 30 µM NADPH; shares compounds with PfG6PD inh; Diaphorase/resazurin coupled assay, resorufin fluorescence; inhibition, % at 20 µM; hit rate 29% among 820;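 active = inhibition averaging 50% or more, tested at 20 µM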;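 also: 0% = DMSO with enzyme and 100% = DMSO wells lacking diaphorase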
# The depositor's hits bear a star; · = not tested or not shown. Sampled rows, rich in hits. Any-hit rate of the full collection: about 1.3%.
SMILES,G6PDH CS,HKDC1 inhibitor,PfG6PD inh,Diaph inh CS,TbHK1 inh,PfG6PD confirm,others
CCc1ccc(OCC(=O)N/N=C/c2cc([N+](=O)[O-])ccc2N2CCOCC2)cc1,-15.6,12.4,95.9*,19.4,7.1,56.3*,Diaphorase 10uM=48.9;Diaph ctr 30uM=34.0
N#Cc1cc2c([nH]c1=S)CCCCCC2,4.2,-0.7,62.9*,14.0,-3.6,21.9,
CN(C)c1ccc(C=c2c3cc([N+](=O)[O-])ccc3n3c2cc(-c2ccccc2)[n+]3C)cc1,·,20.3,120.0*,·,·,92.7*,Diaphorase 10uM=24.2;Diaph ctr 30uM=24.2
COc1cccc(Nc2n[nH]c(=S)s2)c1,3.8,-9.9,62.0*,22.4,-9.9,5.0,
O=C(Nc1cc(S(=O)(=O)N2CCOCC2)ccc1N1CCCCC1)c1cc(-c2ccccn2)nc2ccccc12,0.1,-12.0,71.3*,-2.4,-9.2,44.9,
COC(=O)[C@]1(CC(C)C)N[C@H](c2ccc(-c3ccc(F)cc3)c(OC)c2)[C@@H]2C(=O)N(C)C(=O)[C@@H]21,·,9.5,20.8,·,·,·,
CC12CCC(C(=O)N(CSC(=S)N/N=C\c3ccccc3Cl)C1=O)C2(C)C (centres undefined),-4.1,-20.0,0.8,45.5,-7.7,·,
C/C(=N\NC(=O)c1cc(C2CC2)nc2ccccc12)c1ccc(C)s1,11.4,-4.8,-19.7,4.2,-6.1,·,
Cc1ccc(NC(=S)N(CCN(C)C)Cc2cccs2)c(C)c1,3.6,-1.1,60.9*,11.3,7.4,41.9,
CCCc1cc(=O)[nH]c(SCc2nc3ccc([N+](=O)[O-])cc3[nH]2)n1,6.6,10.6,-7.7,14.0,18.6,·,
O=c1c2ccccc2sn1-c1ccc(S(=O)(=O)N2CCCCC2)cc1,·,-4.0,110.9*,·,3.2,82.6*,Diaphorase 10uM=4.9;Diaph ctr 30uM=-13.1
COc1cccc(/C=N/NC(=S)Nc2cccc(S(=O)(=O)N(C)C)c2)c1,·,-7.1,66.7*,·,5.5,0.7,
Cc1nc2c(o1)C(=O)c1ccccc1C2=Nc1ccccc1,·,10.0,103.9*,·,·,50.1*,Diaphorase 10uM=53.1*;Diaph ctr 30uM=47.9
Cc1ccc(-c2csc(NC(=O)/C=C/c3ccco3)c2C(=O)O)cc1,5.5,5.0,92.5*,2.5,-1.4,57.5*,Diaphorase 10uM=57.9*;Diaph ctr 30uM=59.2*
O=C(c1ccc(Sc2ccc(F)cc2)c([N+](=O)[O-])c1)N1CCOCC1,-2.8,-2.8,-1.7,9.2,-0.8,·,
O=C(Nc1cccc(S(=O)(=O)Nc2ccccc2F)c1)c1ccc2ccccc2n1,1.6,-19.6,75.5*,26.2,29.9,49.1,
Cc1cccc(OCC(=O)NCC(=O)N/N=C/c2ccccc2)c1,·,-2.2,68.6*,·,·,49.8*,Diaphorase 10uM=41.0;Diaph ctr 30uM=41.2
O=C(/C=C/c1ccccc1)Nc1cccc(S(=O)(=O)Nc2ccccc2F)c1,-2.2,-39.7,71.2*,27.9,25.7,45.6,
Cc1ccc(N(CC(=O)N/N=C/c2cccc(Br)c2)S(C)(=O)=O)cc1,13.0,-7.6,114.6*,10.6,26.0,86.1*,Diaphorase 10uM=78.9*;Diaph ctr 30uM=70.9*
C/C(=N\Nc1ccc(C)c(Cl)c1)c1cccnc1,·,1.4,96.0*,·,·,37.3,
COc1cc(C=c2c3ccccc3n3c2cc(-c2ccccc2)[n+]3C)cc(OC)c1OC,·,26.9,13.7,·,·,·,
O=C(CSc1nc2ncc(Cl)cc2[nH]1)NCC(=O)Nc1ccc(F)c(F)c1F,·,-0.2,79.0*,·,-6.2,31.1,
CC1(C)C(=O)NCCN1C(=O)CSc1nccc(-c2ccc(Br)cc2)n1,0.0,-1.7,-9.5,14.4,-7.7,·,
NC(=O)c1ccsc1NC(=O)C1CCN(S(=O)(=O)c2cccs2)CC1,·,-0.7,-5.6,·,·,·,
O=S(=O)(c1ccc(N=C2NN=C(c3cc(F)ccc3F)CS2)cc1)N1CCOCC1,4.9,-307.6,35.4,1.4,-11.3,·,
SMILES,G6PDH CS,HKDC1 inhibitor,PfG6PD inh,Diaph inh CS,TbHK1 inh,PfG6PD confirm,others
O=C(Nc1ccccc1C(=O)O)c1ccc2ccccc2n1,9.0,-0.4,73.7*,13.1,-3.2,70.4*,Diaphorase 10uM=58.9*;Diaph ctr 30uM=67.6*
Cc1cc(=O)oc2cc(OCC(=O)OC(C)C(=O)Nc3ccc(S(N)(=O)=O)cc3)ccc12 (centres undefined),·,-2.3,-0.6,·,·,·,
COc1ccc(CCNC(=O)C/C(C)=N/NC(=O)Cc2cccc3ccccc23)cc1OC,·,-2.9,-21.6,·,-9.3,·,
CN(C)S(=O)(=O)c1cccc(C(=O)Nc2cc(S(=O)(=O)N3CCOCC3)ccc2O)c1,·,-4.1,10.9,·,·,·,
Clc1nssc1=Nc1nncs1,·,-7.7,100.5*,·,·,81.7*,Diaphorase 10uM=1.0;Diaph ctr 30uM=-15.8
O=C(Nc1cc(C(=O)N2CCCC2)ccc1N1CCCC1)C1CC1,9.4,-2.4,-11.7,6.2,-1.9,·,
Cc1ccc(C(=O)NN2C(=O)C3C4c5ccccc5C(c5ccccc54)C3C2=O)cc1 (centres undefined),-6.7,10.8,0.8,19.9,-4.2,·,
Clc1ccc(Cl)c(-c2nn3c(COc4ccccc4)nnc3s2)c1,-24.7,-19.0,60.3*,3.2,2.0,35.6,
CCCCCCCCC(=O)N/N=C/c1cccc(Br)c1,11.8,21.9,81.5*,12.2,-2.8,11.3,
c1ccc2c(c1)c1c(c3ccccc32)CN2CCCC2C1 (centres undefined),·,5.0,64.6*,·,·,-28.0,
C#CCOCCOCCOCCNc1nc(N2CCN(C(=O)CCCCCCCCCCNC(=O)[C@H]([C@@H](C)CC)n3cc(CCCCCN)nn3)CC2)nc(N2CCN(C(=O)CCCCCCCCCCNC(=O)[C@H](CCCCN)n3cc(CCCC(=O)O)nn3)CC2)n1,·,-6.2,19.5,·,·,·,
O=C(N/N=C/c1cccc2ccccc12)c1ccccc1Cl,·,1.3,82.6*,·,·,46.1,
O=C1NN=C2CCCCCC12 (centres undefined),·,·,-24.4,·,·,·,
C[C@@H]1ON(C)[C@H]2C[C@H]3c4[nH]c5ccc(-c6ccc7c(c6)OCO7)cc5c4CCN3C(=O)[C@@H]12,·,·,76.2*,·,·,44.2,
CC(C)C[C@@]12C(=O)N(c3cccc(F)c3)C(=O)N1[C@H](c1ccc(Br)cc1)[C@@H]1C(=O)N(C(C)(C)C)C(=O)[C@@H]12,·,5.3,-5.1,·,·,·,
COc1ccc(Nc2nc(-c3ccccc3)c(C(=O)Nc3cccnc3)s2)cc1,-1.6,-5.5,64.5*,16.4,9.1,15.7,
O=C(CCCSc1ccc(Cl)cc1)Nc1cc(S(=O)(=O)N2CCOCC2)ccc1O,·,-7.0,73.8*,·,·,24.7,
O=C(COC(=O)c1c2c(nc3ccccc13)/C(=C\c1ccco1)CC2)NC1CCCC1,·,13.6,20.9,·,·,·,
COc1ccc(CCNC(=O)C2CCCN(S(=O)(=O)N3CC(C)CC(C)C3)C2)cc1OC (centres undefined),·,0.8,10.8,·,·,·,
C=CCc1c(C)nc(C)nc1N/N=C/c1ccccc1O,14.0,-3.2,68.5*,15.9,-25.7,4.8,

# Bioassay records: PubChem, several laboratories
